In the library only some 1.4% were active in any assay of this set; here they are far more common.
KLK5 inh: human KLK5 protease inhibitors, primary screen, biochemical, 1536-well | recombinant hK5, fluorogenic AMC substrate cleavage | inhibition, % at 5 µM | 210,000 compounds, 0.59% hits;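 active = inhibition of 40% or more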;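 also: 0% = enzyme controls without compound and 100% = no-enzyme blanks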
FXIa inh 1536: human FXIa protease inhibitors, primary screen, biochemical, 1536-well | Coagulation factor XI (Homo sapiens), P03951 | purified FXIa, Boc-Glu-Ala-Arg-AMC fluorogenic substrate | inhibition, % at 5 µM | 220,000 compounds, 0.14% hits;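 active = inhibition of at least 40%; inactive = inhibition below 40%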;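 also: fluorescence of freed AMC excited at 355 nm; 0% = enzyme without compound and 100% = no enzyme blank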
FXIIa inh 1536: human FXIIa protease inhibitors, primary screen, biochemical, 1536-well; inhibition, % at 5 µM; AID 800, 2007; purified FXIIa, Boc-QGR-AMC fluorogenic substrate, 2 h; 220,000 compounds, 0.3% hits; Coagulation factor XII (Homo sapiens), P00748; in the data active = inhibition above about 40%;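 also: 0% = enzyme with no compound and 100% = blank without enzyme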
Thrombin inh: human alpha-thrombin inhibitors, primary screen, counter-screen for coagulation protease inhibitor project, biochemical, 1536-well, fluorogenic AMC substrate; Boc-VPR-AMC fluorogenic substrate cleavage; inhibition, % at 5 µM; Prothrombin (Homo sapiens), P00734; 220,000 compounds, 0.26% hits;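 active = inhibition at or above 40%; inactive = inhibition below 40%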;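 also: 0% = enzyme with no compound and 100% = wells without enzyme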
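Test system: human alpha-thrombin; medium: pH 7.5 Tris-saline with Tween 20; times: reaction at room temperature; signal: AMC fluorescence at 355 nm excitation and 460 nm emission; also added: Boc-VPR-AMC substrate, 15 µM final; dosing: one concentration per compound, 5 µM, with 0.2% DMSO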
m-calpain inh: inhibitors of pig calpain II, primary screen, biochemical, fluorogenic peptide substrate, 1536-well. purified calpain II, 30 min. inhibition, % at 16 µM. 220,000 compounds, 0.37% hits;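 active = inhibition above about 50%, limit read from the data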
Numbers without * were called inactive; . = not tested or not shown.

SMILES	KLK5 inh	FXIa inh 1536	FXIIa inh 1536	Thrombin inh	m-calpain inh
Cc1occc1C(=O)N/N=C/c1ccc(Br)s1	49*	17	34	28	28
COc1cc(C(=O)Nc2ccc(-n3cnnn3)c(C)c2)cc(OC)c1OC	-5	-5	8	1	6
CCCCC(=O)C1=C(N2CCCC2)CC(C)(C)CC1=O	-6	0	8	2	-3
O=C(CCS(=O)(=O)c1ccccc1)Nc1nc2c(s1)COc1ccccc1-2	-18	8	13	2	-26
CC1CCN(S(=O)C23CC4CC(CC(C4)C2)C3)CC1 (configuration not stated)	3	2	8	-8	56*
COc1ccc(-c2noc(CN3CCCC(OCc4ccccn4)C3)n2)cc1 (configuration not stated)	-2	1	3	-2	4
Cc1cc(C(=O)CSc2nncs2)c(C)n1-c1c(C)n(C)n(-c2ccccc2)c1=O	-16	7	13	-4	3
O=C(COc1ccc(Cl)cc1Cl)Nc1nc2n(n1)C(c1ccccc1)CC(=O)N2 (configuration not stated)	58*	2	20	28	12
CCC(=O)n1nc(-c2cccnc2)nc1NCc1ccc(OC)cc1	1	-1	9	100*	18
COc1ccc(CCn2c(C)cc(C(=O)CCl)c2C)cc1OC	24	30	103*	.	23
COc1ccc(S(=O)(=O)N(CCCN2CCCC2=O)Cc2cc3cc(C)c(C)cc3[nH]c2=O)cc1	86*	1	10	29	-22
O=C(NCc1ccccc1)C1=C[C@H](c2coc3ccccc3c2=O)C[C@H](OCCCCO)O1	3	2	7	0	6
CCOc1ccc(C(=O)NCC(=O)OC(C)C(=O)NCc2ccco2)cc1OCC (configuration not stated)	55*	3	7	64*	-99
O=C(Oc1ccc(Cl)c2cccnc12)N1CCCCC1	-23	-3	10	1	-6
CC(C)c1ccc(-c2c(C#N)c(N)nc(SCC(=O)N3CCCCC3)c2C#N)cc1	-2	-7	1	-3	25
COC(=O)c1ccc(Nc2nc(C)cc(=O)[nH]2)cc1	-16	24	41*	3	28
O=C(CSc1nncs1)NCc1ccc(F)cc1	-1	-3	4	-3	-7
CCOC(=O)C(=O)N(Nc1ccccc1C)c1ccccc1C	0	-4	4	-12	11
CC(C)OC(=O)CSc1nnc(COc2ccc([N+](=O)[O-])cc2)n1C	3	1	1	-24	52*
CCOc1ccc(C2NC(=O)NC(C)=C2[N+](=O)[O-])cc1OC (configuration not stated)	-3	-3	6	-9	0
CCC(=O)C1=C(N2CCCC2)CC(C)(C)CC1=O	47*	3	27	11	7
CCC(C)NC(=O)CSc1nc2ccsc2c(=O)n1NC(=O)c1ccccc1 (configuration not stated)	33	20	41*	28	22
Cc1cc(C)n(-c2nnc(C)n2/N=C/c2ccco2)n1	-4	9	16	1	-11
CCO/C(=C/c1sc2ccc(OC)cc2[n+]1CCCS(=O)(=O)[O-])CC	-5	1	15	3	-3
Cc1cccc(OCCn2c(-c3ccco3)nc3ccccc32)c1	48*	-6	22	18	5
SMILES	KLK5 inh	FXIa inh 1536	FXIIa inh 1536	Thrombin inh	m-calpain inh
CC(/C=C1\SC(=S)N(NC(=O)c2ccc(C)cc2)C1=O)=C\c1ccccc1	3	8	8	5	-14
Cn1c(N)c(C(=O)COC(=O)CCC2CCCCC2)c(=O)n(C)c1=O	-2	0	9	-5	78*
Cc1cc(/C(O)=C2\C(=O)C(=O)N(CCN(C)C)C2c2ccncc2)ccc1OCc1ccccc1 (configuration not stated)	71*	11	24	21	15
Cn1c(SCC(N)=O)nnc1-c1ccc(C(C)(C)C)cc1	.	16	29	5	10
O=C(/C=C/c1cccs1)Nc1ccc(Br)cn1	-1	22	21	13	11
COc1ccc(N2CCN(S(=O)(=O)c3ccc(C(=O)NC4CCCC4)cc3)CC2)cc1	6	8	47*	-4	13

From PubChem BioAssay
